The results in this text go back to ChEMBL document CHEMBL4680339, “Synthesis and bioevaluation of N-(3,4,5-trimethoxyphenyl)-1H-pyrazolo[3,4-b]pyridin-3-amines as tubulin polymerization inhibitors with anti-angiogenic effects” (Bioorg Med Chem, 2021).

Molecules are shown by their SMILES. Some results are limits rather than exact numbers.

The subject of one experiment is HepG2. The experiment in a line: Antiproliferative activity against human HepG2 cells assessed as reduction in cell growth incubated for 72 hrs by MTT assay. The format is functional, cell-based. As to conditions: HepG2, 72 h. The procedure, abridged: (§1)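 Log-phase cells seeded at 5 × 10³/well and grown 24 h, then exposed to graded compound concentrations for 72 h. MTT (5 mg/mL) added for 4 h; formazan dissolved in DMSO and absorbance read at 490 nm. IC50 calculated from growth inhibition; means ± SD of triplicate experiments.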

In another experiment the test system is HeLa. The experiment can be described thus: Antiproliferative activity against human HeLa cells assessed as reduction in cell growth incubated for 72 hrs by MTT assay. The format is functional, cell-based. A digest of the protocol:
as §1

For another experiment, the system named is MCF7. The experiment in a line: Antiproliferative activity against human MCF7 cells assessed as reduction in cell growth incubated for 72 hrs by MTT assay. To be noted: MCF7, 72 h. The format is functional, cell-based. The procedure, abridged: as §1
Background: Tetrazolium assays rely on reduction of a dye to a coloured formazan, in cell work by metabolically active cells.

A further experiment has as its system A549. The experiment can be described thus: Antiproliferative activity against human A549 cells assessed as reduction in cell growth incubated for 72 hrs by MTT assay. The format is functional, cell-based. To be noted: A549, 72 h. The procedure, abridged: as §1
For the next experiment, the system named is HCT-116. The experiment in a line: Antiproliferative activity against human HCT-116 cells assessed as reduction in cell growth incubated for 72 hrs by MTT assay. As to conditions: HCT-116, 72 h. The format is functional, cell-based. A digest of the protocol:
as §1

In a further experiment the test system is WI-38. The experiment can be described thus: Cytotoxicity against human WI-38 cells assessed as reduction in cell growth incubated for 72 hrs by MTT assay. The format is cell-based. To be noted: WI-38, 72 h. A digest of the protocol:
as §1

Experiment [1] can be described thus: (§2) Inhibition of pig brain tubulin polymerization by spectrophotometric method. The format is tissue-based, Sus scrofa. A digest of the protocol:
(§3)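 Pig brain tubulin, purified by three assembly/disassembly cycles and phosphocellulose chromatography, mixed with compound at various concentrations. Buffer: PEM (100 mM PIPES, 1 mM MgCl₂, 1 mM EGTA) with 1 mM GTP and 5% glycerol. Polymerization followed at 37 °C by light scattering at 340 nm; plateau absorbance used for calculation.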

The species entered for a further experiment is Sus scrofa. The experiment is described as §2. The format is tissue-based. The procedure, abridged:
as §3

One may read the IC50 as the midpoint of a concentration-inhibition curve.

For the compound `CCN(c1cc(OC)c(OC)c(OC)c1)c1n[nH]c2nc(OC)ccc12`, the IC50 in the experiment on HepG2 turned out to be 9.64 µM; with HeLa, 0.7 µM; in the experiment with MCF7, 0.81 µM; in the experiment with A549, 31.2 µM; in the experiment with HCT-116, 16.7 µM; in the experiment on WI-38 it was 8.03 µM.

On to `COc1ccc2c(N(CC3CC3)c3cc(OC)c(OC)c(OC)c3)n[nH]c2n1`, for which the IC50 was 5.46 µM with HepG2; 0.18 µM in the experiment on HeLa; 2.35 µM with MCF7; 20.6 µM in the experiment with A549; 2.18 µM in the experiment with HCT-116; 1.29 µM with WI-38.

For `COc1ccc2c(Nc3cc(OC)c(OC)c(OC)c3)nn(C(C)C)c2n1`, the IC50 in the experiment with HepG2 was 20 µM; in the experiment on HeLa, 12.8 µM; in the experiment with MCF7 it was 13.2 µM; with A549, 31.9 µM; in the experiment on HCT-116, 12 µM; with WI-38 it was 4.32 µM.

With `COc1ccc2c(Nc3cc(OC)c(OC)c(OC)c3)nn(-c3ccccc3)c2n1`, the IC50 with HepG2 was 38.8 µM; in the experiment on HeLa it was 22.5 µM; with MCF7, above 50 µM; with A549, above 50 µM; in the experiment on HCT-116, above 50 µM; in the experiment with WI-38, 12.6 µM.

Regarding `COc1ccc2c(N(Cc3ccccc3)c3cc(OC)c(OC)c(OC)c3)n[nH]c2n1`, the IC50 in the experiment with HepG2 is 7.38 µM; with HeLa, 3.19 µM; in the experiment on MCF7 it was 10.3 µM; with A549, above 50 µM; with HCT-116 it was 3.37 µM; in the experiment on WI-38, 1.67 µM.

Turning to `COc1ccc2c(N(c3cc(OC)c(OC)c(OC)c3)C3CCCC3)n[nH]c2n1`, the IC50 in the experiment on HepG2 is above 50 µM; with HeLa, 28.4 µM; with MCF7 it was above 50 µM; in the experiment on A549, 22.7 µM; in the experiment with HCT-116, 26.2 µM; in the experiment on WI-38, 10.4 µM.

On to `COc1ccc(/C=C\c2cc(OC)c(OC)c(OC)c2)cc1O` [COMBRETASTATIN A4], for which the IC50 in the experiment with HepG2 was determined as 0.28 µM; with HeLa, 0.005 µM; with MCF7 it was 0.034 µM; in the experiment on A549, 0.058 µM; in the experiment with HCT-116, 0.029 µM; with WI-38 it was 31.6 µM.

For `COc1ccc2c(N(c3cc(OC)c(OC)c(OC)c3)C(C)C)n[nH]c2n1`, the IC50 was 24.5 µM with HepG2; 21.2 µM in the experiment on HeLa; above 50 µM in the experiment on MCF7; above 50 µM with A549; above 50 µM in the experiment with HCT-116; 6.04 µM in the experiment on WI-38.

On to `COc1ccc2c(Nc3cc(OC)c(OC)c(OC)c3)nn(C)c2n1`, for which the IC50 was 6.24 µM with HepG2; 6.07 µM with HeLa; above 50 µM with MCF7; above 50 µM in the experiment with A549; above 50 µM in the experiment with HCT-116; 2.43 µM in the experiment on WI-38.

For the compound `COc1ccc2c(Nc3cc(OC)c(OC)c(OC)c3)nn(C3CCCC3)c2n1`, the IC50 with HepG2 is above 50 µM; in the experiment on HeLa it was 6.28 µM; with MCF7 it was 22.4 µM; in the experiment on A549 it was above 50 µM; in the experiment on HCT-116, above 50 µM; in the experiment with WI-38 it was 73.8 µM.

As for `COc1ccc2c(N(C)c3cc(OC)c(OC)c(OC)c3)nn(C)c2n1`, the IC50 with HepG2 was 2.52 µM; with HeLa, 0.59 µM; in the experiment on MCF7, above 50 µM; in the experiment with A549, above 50 µM; in the experiment on HCT-116 it was above 50 µM; with WI-38, 22.8 µM.

On to `COc1ccc2c(N(CCF)c3cc(OC)c(OC)c(OC)c3)n[nH]c2n1`, for which the IC50 was found to be 5.79 µM in the experiment with HepG2; 0.012 µM with HeLa; 55.7 µM in experiment [1]; 0.102 µM with MCF7; 0.2 µM with A549; 0.12 µM with HCT-116. For the same compound, in the experiment on WI-38, the IC50 amounted to 16.5 µM. For the same compound, the inhibition entry in the experiment listed under Sus scrofa is “Dose-dependent effect”.

In the case of `COc1ccc2c(N(c3cc(OC)c(OC)c(OC)c3)C3CCCC3)nn(C3CCCC3)c2n1`, the concentration for half-maximal inhibition (IC50) is above 50 µM in the experiment on HepG2; above 50 µM with HeLa; above 50 µM with MCF7; above 50 µM in the experiment with A549; above 50 µM with HCT-116; 138 µM in the experiment on WI-38.

For the compound `COc1ccc2c(N(CC(F)F)c3cc(OC)c(OC)c(OC)c3)n[nH]c2n1`, the IC50 in the experiment on HepG2 was 18.8 µM; in the experiment on HeLa, 0.17 µM; in the experiment with MCF7, 21.7 µM; in the experiment on A549, 2.42 µM; with HCT-116 it was 0.47 µM; with WI-38 it was 1.69 µM.

Take `CCCN(c1cc(OC)c(OC)c(OC)c1)c1n[nH]c2nc(OC)ccc12`: the IC50 in the experiment with HepG2 was 6.26 µM; in the experiment with HeLa it was 0.73 µM; in the experiment on MCF7 it was 1.37 µM; in the experiment on A549, above 50 µM; in the experiment on HCT-116 it was 5.97 µM; with WI-38, 2.99 µM.

Turning to `COCCN(c1cc(OC)c(OC)c(OC)c1)c1n[nH]c2nc(OC)ccc12`, the IC50 with HepG2 was above 50 µM; with HeLa, 1.77 µM; in the experiment on MCF7 it was 1.72 µM; with A549, 31.8 µM; in the experiment on HCT-116, 3.66 µM; with WI-38 it was 30.9 µM.
